ChEMBL document CHEMBL4808178 (J Med Chem, 2021)
≈ marks a conversion by molar mass, not a printed value. Calls of active or inactive are those of the source. The calls are words filed in the database; no cut-off is given here.

How the values were obtained:
HCT-116 [1] = assay: Induction of apoptosis in human HCT116 cells assessed as early apoptotic cells at 10 uM after 24 hrs by annexin V-FITC/propidium iodide staining based flow cytometry (reference value: 1%); format: functional
L02 = assay: Cytotoxicity against human L02 cells assessed as reduction in cell viability incubated for 72 hrs by MTT assay; format: cell-based; conditions: L02, 72 h
Outline: (§1)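 About 5 × 10³ cells/well, seeded overnight at 37 °C, 5% CO₂, in DMEM or RPMI-1640 with 10% FBS and antibiotics. DMSO-dissolved compounds diluted in medium, exposure 72 h.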

[2] = Cmax in Sprague-Dawley rat at 25 mg/kg, po measured up to 48 hrs by LC-MS/MS analysis; format: ADME, organism-based; set-up: route oral, dose 25 mg/kg, time <=48; conditions: in vivo
Outline: (§2)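 Overnight-fasted male SD rats (about 250−270 g), three per group, single oral 25 mg/kg; test compound suspended in 5% CMC-Na, control as sodium salt in phosphate buffer. Blood sampled 0.25–48 h, plasma by centrifugation, stored −40 °C, quantified by LC−MS/MS against plasma standard curve (3–3000 ng/mL) with internal standard; model-fitted PK parameters.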

[3] = AUC(0 to t) in Sprague-Dawley rat at 25 mg/kg, po measured up to 48 hrs by LC-MS/MS analysis; format: ADME, organism-based; set-up: route oral, dose 25 mg/kg, time <=48; conditions: in vivo; outline: as §2
HCT-116 [4] = assay: Induction of apoptosis in human HCT116 cells assessed as viable cells at 5 uM after 24 hrs by annexin V-FITC/propidium iodide staining based flow cytometry (reference value: 88.3%); format: functional; conditions: read-out: Activity
HCT-116 [5] = assay: Induction of apoptosis in human HCT116 cells assessed as early apoptotic cells at 5 uM after 24 hrs by annexin V-FITC/propidium iodide staining based flow cytometry (reference value: 1%); format: functional
HCT-116 [6] = assay: Induction of apoptosis in human HCT116 cells assessed as necrotic cells at 20 uM after 24 hrs by annexin V-FITC/propidium iodide staining based flow cytometry (reference value: 5.6%); format: functional
HCT-116 [7] = assay: Effect on Wnt/beta-Catenin signaling in human HCT116 cells assessed as reduction in c-Myc mRNA level at 20 uM after 24 hrs by RT-qPCR analysis; format: functional, cell-based
Outline: (§3)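 HCT-116 cells treated 24 h; total RNA by TRIZOL, one-step RT-qPCR: 55 °C 10 min, 95 °C 1 min, then 39 cycles of 95 °C 10 s and 60 °C 30 s, with melting-curve and no-template controls. β-Actin as internal standard; relative expression by 2^−ΔΔCt, mean ± SD (n = 3).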

HCT-116 [8] = assay: Induction of cell cycle arrest in human HCT116 cells assessed as accumulation at G0/G1 phase at 20 uM after 24 hrs by propidium iodide-staining based flow cytometry (reference value: 48.89%); format: functional
HCT-116 [9] = assay: Induction of apoptosis in human HCT116 cells assessed as increase in Cyt c protein expression at 20 uM incubated for 24 hrs by Western blot analysis; format: functional, cell-based
Outline: (§4)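 HCT-116 cells at 2 × 10⁵ cells/mL in DMEM/10% FBS, grown 12 h at 37 °C, then treated 24 h (vehicle DMSO). Lysates quantified by BCA, run on 10% SDS-PAGE, PVDF transfer, blocked in 5% milk/TBST, primary antibodies 4 °C overnight, HRP secondary 2 h, chemiluminescent detection; normalized to β-actin, n = 3.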

[10] = Toxicity in BALB/c mouse xenografted with human HCT116 cells assessed as effect on heart tissue at 60 to 90 mg/kg, po administered twice daily for 4 weeks and measured every 3 days by HE staining based assay; format: organism-based, HCT-116; conditions: in vivo, 672 h, dose 60-90 mg/kg
Outline: (§5)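 Male 5-week BALB/c nude mice (16−18 g), 0.2 mL of 5 × 10⁷ cells/mL HCT-116 injected into right armpit; at ~100 mm³ randomized, 5/group; intragastric 60 or 90 mg/kg twice daily for 4 weeks; tumor volume and body weight every 3 days; after sacrifice heart, liver, spleen, lung, kidney HE-stained.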

[11] = Toxicity in BALB/c mouse xenografted with human HCT116 cells assessed as effect on kidney tissue at 60 to 90 mg/kg, po administered twice daily for 4 weeks and measured every 3 days by HE staining based assay; format: organism-based, HCT-116; conditions: in vivo, 672 h, dose 60-90 mg/kg; outline: as §5
[12] = Toxicity in BALB/c mouse xenografted with human HCT116 cells assessed as effect on spleen tissue at 60 to 90 mg/kg, po administered twice daily for 4 weeks and measured every 3 days by HE staining based assay; format: organism-based, HCT-116; conditions: in vivo, 672 h, dose 60-90 mg/kg; outline: as §5
[13] = MRT(0 to infinity) in Sprague-Dawley rat at 25 mg/kg, po measured up to 48 hrs by LC-MS/MS analysis; format: ADME, organism-based; conditions: in vivo
Outline: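 Overnight-fasted male SD rats (250−270 g, n = 3/group), single oral 25 mg/kg in 5% CMC-Na (reference sodium salt in phosphate buffer); plasma at 0.25–48 h (12 timepoints), stored −40 °C; LC−MS/MS with internal-standard calibration 3–3000 ng/mL; parameters fitted by model.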

[14] = Thermodynamic solubility of the compound in phosphate buffer at pH 6.8 after overnight incubation by shake flask method; format: physicochemical; conditions: read-out: Therm_solubility
Outline: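 Shake-flask method: solid added to pH 6.8 phosphate buffer at nominal 2 mg/mL, sonicated 10 min, shaken overnight 800 rpm at room temperature; phases separated by centrifugation 5000 rpm 20 min before supernatant quantitation.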

HCT-116 [15] = assay: Cytotoxicity against human HCT-116 cells assessed as reduction in cell viability incubated for 72 hrs by MTT assay; format: functional, cell-based; conditions: HCT-116, 72 h; outline: as §1
[16] = Clearance in Sprague-Dawley rat at 25 mg/kg, po measured up to 48 hrs by LC-MS/MS analysis; format: ADME, organism-based; conditions: in vivo; outline: as §2
HCT-116 [17] = assay: Induction of cell cycle arrest in human HCT116 cells assessed as accumulation at G2/M phase at 20 uM after 24 hrs by propidium iodide-staining based flow cytometry (reference value: 14.67%); format: functional
HCT-116 [18] = assay: Induction of apoptosis in human HCT116 cells assessed as increase in Bax protein expression at 20 uM incubated for 24 hrs by Western blot analysis; format: functional, cell-based; outline: as §4
[19] = AUC(0 to infinity) in Sprague-Dawley rat at 25 mg/kg, po measured up to 48 hrs by LC-MS/MS analysis; format: ADME, organism-based; set-up: route oral, dose 25 mg/kg, time <=48; conditions: in vivo; outline: as §2
HCT-116 [20] = assay: Inhibition of cell stemness in human HCT116 cells assessed as reduction in Nanog mRNA transcription levels at 20 uM after 24 hrs by RT-qPCR analysis; format: functional, cell-based
Outline: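 Sorted ALDH⁺ HCT-116 cells treated 24 h; TRIZOL RNA, one-step RT-qPCR (RT 10 min 55 °C; 95 °C 1 min; 39 cycles 95 °C 10 s/60 °C 30 s) with melting-curve check; β-actin reference; fold change by 2^−ΔΔCt; t test, mean ± SD, n = 3.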

HCT-116 [21] = assay: Effect on Wnt/beta-Catenin signaling in human HCT116 cells assessed as reduction in MMP7 mRNA level at 20 uM after 24 hrs by RT-qPCR analysis; format: functional, cell-based; outline: as §3

`O=C(NCCO)c1ccc2c(c1)nc(Nc1cccc(Cl)c1)c1ccncc12` showed an Activity (HCT-116 [1]) of 12.6%, an IC50 (L02) of 96.7 µM and a Cmax [2] of 7020 ng/mL. For the same compound, the AUC(0-t) at 48 h [3] was 40500 ng·h/mL, the viability at 5 µM (HCT-116 [4]) was 60.7% and the Activity (HCT-116 [5]) was 18%. For the same compound, the Activity (HCT-116 [6]) was 8.7%, the Activity (HCT-116 [7]) was “Active” and the Activity (HCT-116 [8]) was 72.92%. The Activity (HCT-116 [9]) was “Active”, the Activity [10] was “Non-Toxic” and the Activity [11] was “Non-Toxic”. For the same compound, the Activity [12] was “Non-Toxic”, the MRT inf [13] was 6.26 h and the solubility thermodynamic [14] was 0.89 µg/mL (≈ 2.27 µM). For the same compound, the IC50 (HCT-116 [15]) was 3.07 µM, the CL/F [16] was 10 mL/min/kg and the Activity (HCT-116 [17]) was 22.72%. The Activity (HCT-116 [18]) was “Active”, the AUC(0-inf) [19] was 41500 ng·h/mL and the inhibition (HCT-116 [20]) was “Active”. For the same compound, the Activity (HCT-116 [21]) was “Active”.
